Results on one compound are retold here after ChEMBL document CHEMBL1143407, “In vivo efficacy and pharmacokinetics of voriconazole in an animal model of dermatophytosis” (Antimicrob Agents Chemother, 2007).

Data set [1] in a line: Cmax in guinea pig interstitial fluid at 20 mg/kg/day, po after 3 hrs. The arrangement: dose 20 mg/kg/day, route oral. Type of data set: ADME, organism-based, Cavia porcellus. Summed up: (§1)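 Day 14: the first three treated guinea pigs, infected and dosed as above, were studied under anesthesia. Dermal microdialysis catheters were placed in normal and inoculated skin and perfused with isotonic NaCl at 1 μl/min. Probes were calibrated beforehand by retrodialysis (5 and 10 μg/ml). Dialysates were collected every 30 min for 3 h after the twelfth 20 mg/kg oral dose. Unbound level = 100 × C_dialysate/RR, by isocratic RP-18 HPLC.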

For a further data set, the system named is Nannizzia gypsea. The data set is described as follows: Antimicrobial activity against Microsporum gypseum. The class given is functional.
In the next data set the test system is Microsporum distortum. Kind of data set: Antimicrobial activity against Microsporum distortum. Type of data set: functional.
Data set [2] can be described thus: Cmin in guinea pig skin biopsy specimen at 20 mg/kg/day, po after 3 hrs. Also noted: route oral. Conditions: read-out: Cmin. The class given is ADME, organism-based, Cavia porcellus, Zone of skin. Summed up: (§2)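 Day 14: three infected guinea pigs received the twelfth 20 mg/kg oral gavage dose. Whole blood was drawn from the eye vein hourly from 1 h. 3-mm full-thickness punch biopsies were taken hourly from the lesion margin over 3 h. Blood was precipitated with acetonitrile. Biopsies were extracted 6 h in acetonitrile-ammonium phosphate with freeze-thaw cycles. Total drug was measured by isocratic RP-18 HPLC (LLOQ 0.2 μg/ml).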

The nature of data set [3]: Cmin in guinea pig whole blood at 20 mg/kg/day, po after 3 hrs. Particulars: read-out: Cmin. Also noted: route oral. The class given is ADME, organism-based, Cavia porcellus. The method in brief: as §2
The test system of data set [4] is Microsporum canis. Kind of data set: Antifungal activity against Microsporum canis infected in guinea pig dermatophytosis model assessed as colony count per specimen at 20 mg/kg/day, po administered 12 days measured after 14 days. Type of data set: functional. The method in brief: (§3)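 Female guinea pigs (418 to 482 g) were inoculated on shaved skin with M. canis clinical-isolate microconidia at about 8 × 10⁵ conidia/ml. Oral solution was given by gavage at 20 mg/kg/day on days 3 to 14; controls were untreated (n = 8 per group). Skin scrapings were cultured on SAB with cycloheximide/chloramphenicol for 28 days and CFU per specimen counted. Groups were compared by Wilcoxon two-sample test.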

Data set [5] relates to Microsporum canis. Kind of data set: Antifungal activity against Microsporum canis infected in guinea pig dermatophytosis model assessed as colony count per specimen at 20 mg/kg/day, po after 7 days. The class given is functional. Summed up:
as §3

The subject of another data set is Paraphyton cookei. The data set is described as follows: Antimicrobial activity against Microsporum cookei. Type of data set: functional.
A short description of data set [6]: Drug level in guinea pig interstitial fluid at 20 mg/kg/day, po after 3 hrs. Also noted: route oral. Conditions: read-out: Drug uptake. Type of data set: ADME, organism-based, Cavia porcellus. Summed up:
as §1

In data set [7] the test system is Microsporum canis. The data set is described as follows: Antifungal activity against Microsporum canis infected in guinea pig dermatophytosis model assessed as colony count per specimen at 20 mg/kg/day, po after 3 days. The class given is functional. Summed up: as §3
Data set [8] can be described thus: Drug level in guinea pig whole blood at 20 mg/kg/day, po after 3 hrs. Conditions: read-out: Drug uptake. Type of data set: ADME, organism-based, Cavia porcellus. The arrangement: route oral. The method in brief:
as §2

A short description of data set [9]: Cmax in guinea pig skin at 20 mg/kg/day, po after 3 hrs. Type of data set: ADME, organism-based, Cavia porcellus, Zone of skin. Also noted: dose 20 mg/kg/day, route oral. The method in brief: as §2
The test system of data set [10] is Microsporum canis. Kind of data set: Antifungal activity against Microsporum canis infected in guinea pig dermatophytosis model assessed as colony count per specimen at 20 mg/kg/day, po administered 12 days measured after 17 days. The class given is functional. Summed up: as §3
A short description of data set [11]: Drug level in guinea pig skin biopsy specimen at 20 mg/kg/day, po after 3 hrs. Type of data set: ADME, organism-based, Cavia porcellus, Zone of skin. The arrangement: route oral. Particulars: read-out: Drug uptake. The method in brief:
as §2

Data set [12] relates to Microsporum canis. Kind of data set: Antimicrobial activity against Microsporum canis. Type of data set: functional. Summed up:
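MIC was determined by CLSI M38-A broth dilution, modified to use 10⁵ CFU/ml inoculum and 10 days incubation at 25°C. The organism was a clinical M. canis isolate, tested in triplicate.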

In a further data set the test system is Nannizzia nana. The data set is described as follows: Antimicrobial activity against Microsporum nanum. The class given is functional.
The next data set relates to Microsporum audouinii. Kind of data set: Antimicrobial activity against Microsporum audouinii. Type of data set: functional.
The nature of data set [13]: Cmax in guinea pig skin biopsy specimen at 20 mg/kg/day, po after 3 hrs. Type of data set: ADME, organism-based, Cavia porcellus, Zone of skin. Also noted: dose 20 mg/kg/day, route oral. The method in brief:
as §2

Data set [14] in a line: Cmax in guinea pig whole blood at 20 mg/kg/day, po after 3 hrs. The class given is ADME, organism-based, Cavia porcellus. Also noted: dose 20 mg/kg/day, route oral. Summed up: as §2

Converted amounts (≈) assume the structure as drawn.

Consider `C[C@@H](c1ncncc1F)[C@](O)(Cn1cncn1)c1ccc(F)cc1F` [VORICONAZOLE], for which the Cmax in [1] worked out at 2000 ng/mL; in [9], 28100 ng/g; in data set [13], 35900 ng/g; in data set [14] it was 7700 ng/mL. Besides, the MIC against Nannizzia gypsea turned out to be 0.01 µg/mL (≈ 0.0286 µM); in the data set on Microsporum distortum it was 0.01 µg/mL (≈ 0.0286 µM); with Paraphyton cookei, 0.01 µg/mL (≈ 0.0286 µM); against Microsporum canis [12] it was 0.25 µg/mL (≈ 0.716 µM); against Nannizzia nana, 0.01 µg/mL (≈ 0.0286 µM); with Microsporum audouinii, 0.01 µg/mL (≈ 0.0286 µM). Further, the concentration at 3 h in [2] is 9100 ng/g; in data set [3], 4000 ng/mL; in [6] it was 1400 ng/mL; in data set [8] it was 6300 ng/mL; in data set [11] it was 18300 ng/g. Further, the Activity with Microsporum canis [4] is given as 0.3; in the data set on Microsporum canis [5], 4.1; in the data set with Microsporum canis [7], 6.4; with Microsporum canis [10] it was 0.2.
